Measurements taken from ChEMBL document CHEMBL1687923, “Discovery of N-hydroxyindole-based inhibitors of human lactate dehydrogenase isoform A (LDH-A) as starvation agents against cancer cells” (J Med Chem, 2011).
pIC50, pKi: −log10 of the molar value. Active and inactive are the calls of the source. The calls are words filed in the database; no cut-off is given here.

Columns and labels:
[1] = molecular target: T1, L-lactate dehydrogenase A chain (Homo sapiens, UniProt P00338); assay: Inhibition of human LDH-A using pyruvate as substrate and NADH as cofactor at 125 uM after 5 mins by calorimetric assay relative to control
[2] = molecular target: L-lactate dehydrogenase B chain (Homo sapiens) (UniProt P07195); assay: Inhibition of human LDH-B using pyruvate as substrate and NADH as cofactor at 125 uM after 5 mins by calorimetric assay relative to control
Chain of L-lactate dehydrogenase B chain (Homo sapiens) (P07195 2-334 limits assumed): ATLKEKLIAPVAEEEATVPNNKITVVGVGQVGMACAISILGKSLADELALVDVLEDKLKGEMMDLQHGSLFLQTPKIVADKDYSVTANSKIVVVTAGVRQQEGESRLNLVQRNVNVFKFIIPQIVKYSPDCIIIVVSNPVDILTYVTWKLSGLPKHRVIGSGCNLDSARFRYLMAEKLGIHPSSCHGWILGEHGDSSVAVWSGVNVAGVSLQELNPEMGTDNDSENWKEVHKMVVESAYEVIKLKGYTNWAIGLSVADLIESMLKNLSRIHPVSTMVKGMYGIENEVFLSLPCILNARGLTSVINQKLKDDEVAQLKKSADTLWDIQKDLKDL
In short: (§1)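 Purified human LDH1 (LDH-B4), run as for LDH-A but only under pyruvate saturation (2 mM sodium pyruvate) with 25 µM NADH. Test compound at 125 µM, 37 °C, phosphate buffer. Activity is the A340 decrease from NADH consumption, read every 30 s for 5 min. Percent inhibition is relative to control, as mean ± SD of two or more independent experiments. Detection limit is 3%.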

[3] = Cytotoxicity against immortalized human HPNE cells expressing human TERT after 48 hrs by sulforhodamine B assay; assay type: functional, cell-based
In short: (§2)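 Cells grown in RPMI 1640 with 10% FCS, 2 mM glutamine and penicillin/streptomycin, at 37 °C in 5% CO2 under normoxia. Compounds (10 mM DMSO stocks) are added on day 1 after plating at 1–100 µM, in triplicate, for 48 h. DMSO 0.25% v/v serves as control. Cells are TCA-fixed, stained with SRB and read at 492 nm. Growth is calculated relative to T0 and control. IC50 reported as mean ± SD from at least two experiments.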

[4] = tested on: A2780; assay: Cytotoxicity against human A2780 cells after 48 hrs by sulforhodamine B assay; assay type: functional, cell-based; conditions: A2780, 48 h; in short: as §2
[5] = tested on: HS27; assay: Cytotoxicity against immortalized human HS27 cells after 48 hrs by sulforhodamine B assay; assay type: functional, cell-based; conditions: HS27, 48 h; in short: as §2
[6] = tested on: MSTO-211H; assay: Cytotoxicity against human MSTO-211H cells after 48 hrs by sulforhodamine B assay; assay type: functional, cell-based; in short: as §2
[7] = tested on: NCI-H630; assay: Induction of apoptosis in human NCI-H630 cells assessed as appearance of sub-G1 cell subpopulation at compound IC50 after 24 hrs by flow cytometry; assay type: functional, cell-based
In short: (§3)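 Cells are trypsinized, pelleted and stained with cold propidium iodide buffer for 30 min on ice. DNA content is measured by flow cytometry (10 000 cells/sample) to give G0/G1, S and G2/M fractions and the sub-G1 population. Results are mean ± SE of three experiments, analyzed by t-test or ANOVA.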

[8] = tested on: NCI-H2052; assay: Cytotoxicity against human NCI-H2052 cells after 48 hrs by sulforhodamine B assay; assay type: functional, cell-based; conditions: NCI-H2052, 48 h; in short: as §2
[9] = tested on: ADDP; assay: Effect on cell cycle distribution in human ADDP cells assessed as DNA content after 24 hrs by flow cytometry; assay type: functional, cell-based; in short: as §3
[10] = Cytotoxicity against human ADDP cells after 48 hrs by sulforhodamine B assay; assay type: functional, cell-based; in short: as §2
[11] = molecular target: L-lactate dehydrogenase B chain (Homo sapiens) (UniProt P07195); assay: Inhibition of human LDH-B using saturating concentration of pyruvate and NADH as cofactor after 5 mins by calorimetric assay relative to control; in short: as §1
[12] = molecular target: T1, L-lactate dehydrogenase A chain; assay: Competitive inhibition of human LDH-A using NADH as substrate after 5 mins by calorimetric assay relative to control
In short: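 Ki values from Lineweaver-Burk double-reciprocal plots. Enzyme is purified human LDH5 (LDH-A4), 0.005 units, in 100 mM sodium phosphate pH 7.4 at 37 °C. Pyruvate is held saturating at 2 mM while NADH is varied from 12.5 to 150 µM. Inhibitor is at 25–100 µM. NADH oxidation is read as A340 every 30 s for 5 min, in triplicate.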

[13] = tested on: NCI-H2452; assay: Cytotoxicity against human NCI-H2452 cells after 48 hrs by sulforhodamine B assay; assay type: functional, cell-based; conditions: NCI-H2452, 48 h; in short: as §2
[14] = molecular target: T1, L-lactate dehydrogenase A chain; assay: Competitive inhibition of human LDH-A using pyruvate as substrate after 5 mins by calorimetric assay relative to control
In short: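 Ki values from Lineweaver-Burk double-reciprocal plots. Enzyme is purified human LDH5 (LDH-A4), 0.005 units, in 100 mM sodium phosphate pH 7.4 at 37 °C. NADH is held saturating at 200 µM while sodium pyruvate is varied from 25 µM to 1 mM. Inhibitor is at 25–100 µM. A340 decrease is read every 30 s for 5 min, in triplicate.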

[15] = tested on: NCI-H630; assay: Cytotoxicity against human NCI-H630 cells after 48 hrs by sulforhodamine B assay; assay type: functional, cell-based; conditions: NCI-H630, 48 h; in short: as §2
[16] = Cytotoxicity against human LPc028 cells after 48 hrs by sulforhodamine B assay; assay type: functional, cell-based; conditions: LPc028, 48 h; in short: as §2
[17] = tested on: NCI-H630; assay: Effect on cell cycle distribution in human NCI-H630 cells assessed as DNA content after 24 hrs by flow cytometry; assay type: functional, cell-based; in short: as §3
[18] = Cytotoxicity against human LPc006 cells after 48 hrs by sulforhodamine B assay; assay type: functional, cell-based; conditions: LPc006, 48 h; in short: as §2
[19] = tested on: ADDP cell line; assay: Induction of apoptosis in human ADDP cells assessed as appearance of sub-G1 cell subpopulation at compound IC50 after 24 hrs by flow cytometry; assay type: functional, cell-based; in short: as §3
[20] = Cytotoxicity against human LPc006 cells grown in hypoxic condition after 48 hrs by sulforhodamine B assay relative to normoxygenated cells; assay type: functional, cell-based; conditions: LPc006, 48 h
In short: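 LPC006 primary pancreatic cancer cells are treated with compounds at 1–100 µM for 48 h under hypoxia (1% O2, 5% CO2, 94% N2, 37 °C). Read-out is the SRB assay at 492 nm with growth calculated relative to T0 and control. IC50 is the mean ± SE of three independent experiments and is compared with normoxic cells by Student's t-test.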

[21] = tested on: NCI-H28; assay: Cytotoxicity against human NCI-H28 cells after 48 hrs by sulforhodamine B assay; assay type: functional, cell-based; conditions: NCI-H28, 48 h; in short: as §2
[22] = tested on: HeLa; assay: Reduction in lactate production in perfused human HeLa cells assessed as lactate to glucose ratio at 500 uM after 12 hrs by NMR spectroscopy using D-[1,6-13C2]glucose as substrate relative to control; assay type: functional
In short: (§4)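 HeLa cells are grown in RPMI-1640 with 10% FBS to 80% confluency, then washed for 15 min in glucose-free DMEM. Medium is replaced with DMEM containing 10 mM D-[1,6-13C2]glucose. Compound is added from 100× DMSO stocks (1% DMSO final), with vehicle controls, at 37 °C under normoxia. Medium is sampled at 6 and 12 h. 13C NMR gives the lactate-C3 (20.28 ppm) to glucose-C6 (60.95 ppm) peak-area ratio.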

[23] = Cytotoxicity against human LPc067 cells after 48 hrs by sulforhodamine B assay; assay type: functional, cell-based; conditions: LPc067, 48 h; in short: as §2
[24] = tested on: HeLa; assay: Reduction in lactate production in perfused human HeLa cells at < 400 uM after 12 hrs by NMR spectroscopy using D-[1,6-13C2]glucose as substrate; assay type: functional, cell-based; in short: as §4
[25] = tested on: HeLa; assay: Reduction in lactate production in perfused human HeLa cells at 400 uM after 12 hrs by NMR spectroscopy using D-[1,6-13C2]glucose as substrate; assay type: functional; parameters: scale not given: the % may be the effect or the level left; in short: as §4

Row | inhibition [1] | inhibition [2] | inhibition [11] [%] | pKi [12] | pKi [14] | Compound | pIC50 [3] | pIC50 [4] | pIC50 [5] | pIC50 [6] | Activity [7] | pIC50 [8] | Activity [9] | pIC50 [10] | pIC50 [13] | pIC50 [15] | pIC50 [16] | Activity [17] | pIC50 [18] | Activity [19] | pIC50 [20] | other results
1 | 4% | 8% |  |  |  | COC(=O)c1cc2ccc(-c3ccccc3)cc2n1O |  |  |  |  |  |  |  |  |  |  |  |  |  |  |  | 
2 | Active | Active |  |  |  | O=C(O)c1cc2cc(-c3ccccc3)ccc2[nH]1 |  |  |  |  |  |  |  |  |  |  |  |  |  |  |  | 
3 | inactive | inactive |  |  |  | COn1c(C(=O)O)cc2ccc(-c3ccccc3)cc21 |  |  |  |  |  |  |  |  |  |  |  |  |  |  |  | 
4 | 84% |  | < 3 | 4.70 | 4.45 | O=C(O)c1cc2ccc(-c3ccccc3)cc2n1O | < 4.00 | 5.00 | < 4.00 | 5.62 | Active | 4.30 | Dose-dependent effect | 4.79 | 4.67 | 4.82 | 4.49 | Dose-dependent effect | 4.80 | Active | 6.44 | pIC50 [21]: 5.11; Ratio [22]: 0.12; pIC50 [23]: 4.74
5 | 32% |  |  |  |  | O=C(O)c1cc2c(Br)cccc2n1O |  |  |  |  |  |  |  |  |  |  |  |  |  |  |  | 
6 | 11% |  |  |  |  | O=C(O)c1cc2ccc(-c3nn[nH]n3)cc2n1O |  |  |  |  |  |  |  |  |  |  |  |  |  |  |  | 
7 | 87% | 11% | 11 | 5.05 | 5.33 | O=C(O)c1cc2c(C(F)(F)F)cc(-c3ccccc3)cc2n1O | < 4.00 | 4.97 | < 4.00 | 4.97 | Active | 4.14 | Dose-dependent effect | 4.77 | 4.04 | 4.50 | 4.39 | Dose-dependent effect | 4.79 | Active | 6.05 | Activity [24]: inactive; pIC50 [21]: 4.94; Activity [25]: 20%; Ratio [22]: < 0.01; pIC50 [23]: 4.87
8 | 99% |  | < 3 | 4.98 | 4.80 | O=C(O)c1cc2cc(-c3ccccc3)ccc2n1O | < 4.00 | 4.86 | < 4.00 | 5.60 | Active | 4.20 | Dose-dependent effect | 4.84 | 4.34 | 4.75 | 4.31 | Dose-dependent effect | 4.84 | Active | 7.00 | pIC50 [21]: 5.24; pIC50 [23]: 4.68
